PMC3145891 (Naunyn-Schmiedeberg's Archives of Pharmacology, 2011)
“And” between values parts separate entries of the source, which are not always exact repeats. Equal entries are not always repeated. “Also recorded” adds a separate entry of the source.

What was measured:
[1] = system: cGMP antibody (ENZO cGMP-EIA); test: ENZO cGMP-EIA, acetylation protocol; assay type: binding; conditions: for Specificity ENZO cGMP-EIA: EC50cGMP/EC50Analog, acetylated
[2] = system: cGMP antibody (IBL cGMP-RIA); test: IBL cGMP-RIA; assay type: binding; conditions: for Specificity IBL cGMP-RIA: EC50cGMP/EC50Analog; for Binding constant relative to cGMP: IBL cGMP-RIA
[3] = Lipophilicity; assay type: physicochemical; conditions: calculated from log Kw data, cGMP scale
[4] = system: cAMP antibody (ENZO cAMP-EIA); test: ENZO cAMP-EIA, acetylation protocol; assay type: binding; conditions: for Specificity ENZO cAMP-EIA: EC50cAMP/EC50Analog, acetylated
[5] = system: cAMP antibody (IBL cAMP-RIA); test: IBL cAMP-RIA; assay type: binding; conditions: for Specificity IBL cAMP-RIA: EC50cAMP/EC50Analog
[6] = system: PKA (VASP phosphorylation) in human platelets; test: VASP phosphorylation western blot, pVASP Ser-157; assay type: cell-based; conditions: for Concentration needed for comparable VASP phosphorylation (PKA activation): pVASP antibody 5C6
Procedure, shortened: (§1)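 Washed human platelets were exposed to various analog concentrations for the indicated times. Protein extracts (10 µg) were run on 9% reducing SDS-PAGE and wet-blotted to nitrocellulose. Blots were blocked in 3% milk/Tris-saline-Tween and probed 1:10,000 with 16C2 (pVASP Ser-239, PKG site) or 5C6 (pVASP Ser-157, PKA site). HRP goat anti-mouse (1:5,000) and ECL gave detection.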

[7] = system: PKA II; conditions: ref Poppe et al. (2008); cited from earlier work
[8] = system: cGMP antibody (Cayman cGMP-EIA); test: Cayman cGMP-EIA; assay type: binding; conditions: EC50cGMP/EC50Analog
[9] = system: human platelets; test: Cell membrane permeability in washed human platelets; assay type: in vitro ADME; conditions: for Time to equilibrium of inside/outside concentration: platelets, Fig. 1b; for cNMP conc. inside platelets (% of external): washed human platelets, 37°C, normally 20 min; for Diffusion into the cell, result in words: compounds with log Kw < 1
Procedure, shortened: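 Human blood from medication-free donors was collected into citrate–EGTA buffer. Platelet-rich plasma (300×g) was pelleted (380×g), washed in Hepes buffer pH 7.4 and used at 3 × 10^8 platelets/ml. Cells were exposed to analogs at 37°C, normally for 20 min or over a time course. They were lysed in […] buffer pH 8.1 with 1 mM IBMX on ice, then freeze/thaw and needle disruption. Lyophilized supernatant went to EIA, assuming a 5.2 fl cell volume.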

[10] = system: PKG (VASP phosphorylation) in human platelets; test: VASP phosphorylation western blot, pVASP Ser-239; assay type: cell-based; conditions: for Concentration for maximal VASP phosphorylation: after 20 min, pVASP antibody 16C2
Procedure, shortened: as §1

[11] = system: PKG Iβ; conditions: ref Poppe et al. (2008); cited from earlier work
[12] = system: cAMP antibody (ENZO cAMP-EIA); test: ENZO cAMP-EIA, non-acetylated; assay type: binding; conditions: non-acetylated cAMP-EIA from ENZO
[13] = system: CHO cells; test: Cell membrane permeability in CHO cells; assay type: in vitro ADME, Chinese hamster; conditions: serum-free medium, normally 20 min
Procedure, shortened: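 CHO cells were grown in DMEM with 10% FBS and 1% penicillin/streptomycin at 37°C, 5% CO2. Cells were exposed to various analog concentrations in serum-free medium, normally for 20 min, then PBS-washed. Lysis used hypotonic buffer on ice for 30 min, scraping, liquid-nitrogen freeze/thaw and needle disruption. Cleared supernatant was lyophilized for EIA. Intracellular concentration assumed a 1.5 pl cell volume; % permeability = intracellular/extracellular […].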

[14] = system: cGMP antibody (ENZO cGMP-EIA); test: ENZO cGMP-EIA, non-acetylated; assay type: binding; conditions: non-acetylated cGMP-EIA from ENZO
[15] = system: cAMP and cGMP antibodies of the tested immunoassays; test: Interference with the tested cAMP and cGMP immunoassays; assay type: binding

O=c1c2nc(Br)n([C@@H]3O[C@@H]4CO[P@@](O)(=S)O[C@H]4[C@H]3O)c2nc2[nH]c(-c3ccccc3)cn12 (single isomer, unassigned) [Rp-8-Br-PET-cGMPS]
Cross-reactivity / binding to the cGMP antibody in the EIA, result in words [1]: does not bind
Specificity ENZO cGMP-EIA [1]: 0.002
Specificity IBL cGMP-RIA [2]: 0.011
Relative lipophilicity [3]: 200

Nc1ncnc2c1nc(Br)n2C1OC2COP(O)(=S)OC2C1O (single isomer, unassigned) [Rp-8-Br-cAMPS, 8-Bromoadenosine-3`,5`- cyclic monophosphorothioate, Rp-isomer]
Specificity ENZO cAMP-EIA [4]: 0.003

Nc1ncnc2c1ncn2[C@@H]1O[C@@H]2COP(O)(=S)O[C@H]2[C@H]1O (single isomer, unassigned) [Rp-cAMPS, Adenosine- 3`,5`- cyclic monophosphorothioate, Rp-isomer]
Cross-reactivity in the cAMP-EIA, result in words [4]: strong cross-reactivity; also recorded: significant cross-reactivity
Specificity ENZO cAMP-EIA [4]: 0.68
Specificity IBL cAMP-RIA [5]: 0.67
Binding constant relative to cAMP ([5]; IBL cAMP-RIA): ~66%

Nc1nc2c(ncn2[C@@H]2O[C@@H]3COP(O)(=S)O[C@H]3[C@H]2O)c(=O)[nH]1 (single isomer, unassigned) [Rp-cGMPS, Guanosine- 3`,5`- cyclic monophosphorothioate, Rp-isomer]
Specificity ENZO cGMP-EIA [1]: 0.0027
Specificity IBL cGMP-RIA [2]: 0.10

O[C@@H]1[C@@H]2OP(O)(=S)OC[C@H]2O[C@H]1n1cnc2cc(Cl)c(Cl)cc21 (single isomer, unassigned) [Sp-5,6-DCl-cBIMPS]
Specificity IBL cAMP-RIA [5]: 0.005
Concentration needed for comparable VASP phosphorylation (PKA activation) [6]: 100 µM
Activation PKA II Ka [7]: 0.12 µM

O=C(Nc1ncnc2c1ncn2[C@@H]1O[C@@H]2COP(=O)(O)OC2C1O)c1ccccc1 (stereo in doubt) [6-Bnz-cAMP, N^6-Benzoyladenosine-3`,5`- cyclic monophosphate]
Specificity ENZO cAMP-EIA [4]: 0.006
Specificity IBL cAMP-RIA [5]: 0.009

Nc1nc2c(nc(Sc3ccc(Cl)cc3)n2C2O[C@@H]3COP(=O)(O)O[C@H]3[C@H]2O)c(=O)[nH]1 (stereo in doubt) [8-pCPT-cGMP, 8-(4-Chlorophenylthio)guanosine-3`,5`- cyclic monophosphate]
Cross-reactivity / binding to the cGMP antibody in the EIA, result in words [1]: strong cross-reactivity
Specificity ENZO cGMP-EIA [1]: 2.40
Specificity IBL cGMP-RIA [2]: 0.30
Binding constant relative to cGMP [2]: ~30%
Specificity Cayman cGMP-EIA [8]: 0.0008
Time to equilibrium of inside/outside concentration [9]: 10 to 20 min
cNMP conc. inside platelets (% of external) [9]: 19.6 ± 4.7%
Concentration for maximal VASP phosphorylation ([10]; human platelets): 50 µM
Activation PKG Iβ Ka [11]: 0.9 µM

Nc1ncnc2c1ncn2[C@H]1C[C@@H]2OP(=O)(O)OC[C@H]2O1 [2′-dcAMP, 2`- Deoxyadenosine- 3`,5`- cyclic monophosphate]
Specificity ENZO cAMP-EIA [4]: 0.034
Relative binding EC50cAMP/EC50Analog [12]: 0.22
Diffusion into the cell, result in words [9]: too hydrophilic for any diffusion into the cell
cNMP conc. inside platelets (% of external) [9]: 0.2 ± 0.3%
cNMP conc. inside CHO cells (% of external) [13]: 0.1 ± 0.2%
VASP phosphorylation (PKA site), result in words [6]: no VASP phosphorylation

Nc1nc2c(ncn2[C@H]2C[C@@H]3OP(=O)(O)OC[C@H]3O2)c(=O)[nH]1 [2′-dcGMP, 2`- Deoxyguanosine- 3`,5`- cyclic monophosphate]
Specificity ENZO cGMP-EIA [1]: 0.052
Relative binding EC50cGMP/EC50Analog [14]: 2.2 and 2.21
Diffusion into the cell, result in words [9]: too hydrophilic for any diffusion into the cell
cNMP conc. inside platelets (% of external) [9]: 0.5 ± 0.1%
cNMP conc. inside CHO cells (% of external) [13]: 0.3 ± 0.5%
VASP phosphorylation (PKG site), result in words ([10]; concentrations up to 2 mM): no VASP phosphorylation
Activation PKG Iβ Ka [11]: 21 µM

CCCC(=O)Nc1ncnc2c1ncn2[C@@H]1O[C@@H]2COP(=O)(O)O[C@H]2[C@H]1O [6-MB-cAMP, N^6-Monobutyryladenosine-3`,5`-cyclic monophosphate]
Specificity ENZO cAMP-EIA [4]: 0.004
Specificity IBL cAMP-RIA [5]: 0.012

O=c1c2nc(Br)n([C@@H]3O[C@@H]4COP(=O)(O)O[C@H]4[C@H]3O)c2nc2[nH]c(-c3ccccc3)cn12 [8-Br-PET-cGMP, β-Phenyl-1,N^2-etheno-8-Bromoguanosine-3`,5`- cyclic monophosphate]
Specificity ENZO cGMP-EIA [1]: 0.10
Percent of the cGMP affinity to the antibody ([1]; ENZO cGMP-EIA): 10%
Specificity IBL cGMP-RIA [2]: 0.015
Relative binding EC50cGMP/EC50Analog [14]: 0.08
cNMP conc. inside platelets (% of external) [9]: 30.9 ± 5.7%
cNMP conc. inside CHO cells (% of external) [13]: 24.1 ± 9.7%
Concentration sufficient to activate PKG ([10]; human platelets, VASP phosphorylation): 0.25 µM
Activation PKG Iβ Ka [11]: 0.009 µM

Nc1ncnc2c1nc(Br)n2[C@@H]1O[C@@H]2COP(=O)(O)O[C@H]2[C@H]1O [8-Br-cAMP, 8-Bromoadenosine-3`,5`- cyclic monophosphate]
Specificity ENZO cAMP-EIA [4]: 0.004
Specificity IBL cAMP-RIA [5]: 0.026
Concentration needed for comparable VASP phosphorylation (PKA activation) [6]: 500 µM
Activation PKA II Ka [7]: 0.09 µM

Nc1nc2c(nc(Br)n2[C@@H]2O[C@@H]3COP(=O)(O)O[C@H]3[C@H]2O)c(=O)[nH]1 [8-Br-cGMP, 8-Bromoguanosine-3`,5`- cyclic monophosphate]
Cross-reactivity / binding to the cGMP antibody in the EIA, result in words [1]: strong cross-reactivity
Specificity ENZO cGMP-EIA [1]: 4.90
Specificity IBL cGMP-RIA [2]: 0.20
Binding constant relative to cGMP [2]: ~20%
Relative binding EC50cGMP/EC50Analog [14]: 6.40
Time to equilibrium of inside/outside concentration [9]: 10 to 20 min
cNMP conc. inside platelets (% of external) [9]: 12.1 ± 3.5%
cNMP conc. inside CHO cells (% of external) [13]: 13.5 ± 11.5%
Concentration for maximal VASP phosphorylation ([10]; human platelets): 200 µM
Activation PKG Iβ Ka [11]: 1.0 µM

CO[C@@H]1[C@@H]2OP(=O)(O)OC[C@H]2O[C@H]1n1c(Sc2ccc(Cl)cc2)nc2c(N)ncnc21 [8-pCPT-2′-OMe-cAMP, 8-(4-Chlorophenylthio)-2`-O-methyladenosine-3`,5`- cyclic monophosphate]
Specificity ENZO cAMP-EIA [4]: 0.0003
Specificity ENZO cGMP-EIA [1]: 0.0002
Specificity IBL cAMP-RIA [5]: 0.0066
Specificity IBL cGMP-RIA [2]: <10^−4

Nc1ncnc2c1nc(Sc1ccc(Cl)cc1)n2[C@@H]1O[C@@H]2COP(=O)(O)O[C@H]2[C@H]1O [8-pCPT-cAMP, 8-(4-Chlorophenylthio)adenosine-3`,5`- cyclic monophosphate]
Specificity ENZO cAMP-EIA [4]: 0.0005

CCCCCCC(C(C)O)n1cnc2c(N)ncnc21.Cl (centres unmarked) [EHNA, 3-(6-aminopurin-9-yl)nonan-2-ol hydrochloride]
Interference / cross-reaction with the tested immunoassays, result in words [15]: do not interfere

CC(C)Cn1c(=O)n(C)c(=O)c2[nH]cnc21 [IBMX, 3-Isobutyl-1-methylxanthine]
Specificity ENZO cAMP-EIA [4]: <10^−5
Specificity ENZO cGMP-EIA [1]: <10^−6
Specificity IBL cAMP-RIA [5]: <10^−4
Specificity IBL cGMP-RIA [2]: <10^−6
Specificity Cayman cGMP-EIA [8]: <10^−5
Interference / cross-reaction with the tested immunoassays, result in words [15]: do not interfere

Cn1c(=O)c2[nH]cnc2n(C)c1=O [Theophylline, 1,3-dimethyl-7H-purine-2,6-dione]
Interference / cross-reaction with the tested immunoassays, result in words [15]: do not interfere

Nc1nc2c(ncn2[C@@H]2O[C@@H]3COP(=O)(O)O[C@H]3[C@H]2O)c(=O)[nH]1 [cGMP, Guanosine- 3`,5`- cyclic monophosphate]
Specificity ENZO cGMP-EIA [1]: 1.00
Specificity IBL cGMP-RIA [2]: 1.00
Specificity Cayman cGMP-EIA [8]: 1.00
Relative binding EC50cGMP/EC50Analog [14]: 1.00
Activation PKG Iβ Ka [11]: 0.9 µM
